Compound activity from PubChem.
PHOSPHO1 block: blocks human PHOSPHO1 phosphatase activity. inhibition, % at 13.3 µM. recombinant PHOSPHO1, absorbance phosphatase assay. 290,000 tested, 1.1% active. Q8TCT1; in the data active = inhibition above about 60%
Target sequence (Q8TCT1 whole entry, looked up): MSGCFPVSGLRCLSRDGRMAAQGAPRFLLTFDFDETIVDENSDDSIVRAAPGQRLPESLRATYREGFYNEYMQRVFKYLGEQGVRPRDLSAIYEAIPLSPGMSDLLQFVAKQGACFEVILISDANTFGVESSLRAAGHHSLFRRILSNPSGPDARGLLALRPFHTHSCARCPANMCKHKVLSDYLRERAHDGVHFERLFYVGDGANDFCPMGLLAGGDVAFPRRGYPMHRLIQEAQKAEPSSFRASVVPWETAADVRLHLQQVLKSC
MrgX1 allo act: allosterically activates human MrgX1 receptor signaling. MrgX1-HEK293, Fluo-4 calcium flux, FDSS; hits give high values. B-score at 10 µM. 310,000 tested, 0.63% active. Q96LB2. AID 588675;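 active = plate-corrected calcium response at least 3 library SD above typical, normal starting fluorescence, not activating the receptor alone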;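 note: compound read alongside a low EC10 to EC30 dose of BAM8-22 agonist; peak minus trough fluorescence over baseline measured at the second addition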
MrgX1 antagonist: blocks BAM8-22 activation of human MrgX1 receptor | 310,000 tested, 1.3% active | Q96LB2 | MRGX1-HEK293 calcium flux, Fluo-4, BAM8-22 antagonism; hits give low values | B-score at 10 µM;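 active = calcium-response B-score plate-corrected more than 3 library SD below zero, starting fluorescence within 5 deviations, no agonist response on first addition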;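 note: peak minus trough fluorescence over baseline after final BAM8-22 challenge near maximal dose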
RGS4 pot: RGS4 potentiation or activation. HEK293 M3R/inducible RGS4, carbachol calcium flux Fluo4; hits give low values. B-score at 10 µM. 310,000 tested, 0.92% active. AID 463111;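 active = B-score of the integrated calcium signal more than 4 SD below the library mean, with starting fluorescence not abnormally high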;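 note: negative B-score means reduced calcium response which marks RGS4 activation or potentiation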
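Reagent: ECmax carbachol challenge; Test system: M3R-expressing HEK293 line, RGS4 induced by doxycycline; Schedule: overnight RGS4 induction, 30 min dye load 37 °C, 20 min compound RT; Detection: calcium dye Fluo4 fluorescence; Read-out: Agonist-evoked peak-minus-minimum fluorescence over baseline, integrated ratio, B score.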
RGS4 inh: inhibitors of human RGS4; B-score at 10 µM; P49798; HEK293 M3R/RGS4 inducible, Fluo-4 calcium flux; hits give high values; triggered by carbachol at its EC20; 310,000 tested, 0.45% active; AID 463165;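 active = B-score, a plate-corrected calcium signal, over three deviations above library mean, with baseline fluorescence within five deviations of library mean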;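 note: RGS4 expression induced by doxycycline in cells with stable M3 receptor; B-score is computed from the integrated fluorescence ratio over baseline after carbachol; higher B-score means a larger calcium signal and so more RGS4 inhibition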
Target sequence (P49798 whole entry, looked up): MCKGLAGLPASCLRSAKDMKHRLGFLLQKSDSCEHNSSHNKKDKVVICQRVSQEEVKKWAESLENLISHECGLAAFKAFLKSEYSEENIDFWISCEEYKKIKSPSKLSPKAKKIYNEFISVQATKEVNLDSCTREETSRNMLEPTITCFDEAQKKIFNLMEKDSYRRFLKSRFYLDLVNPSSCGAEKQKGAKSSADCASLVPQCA
MrgX1 ag: activates human MrgX1 receptor signaling; Q96LB2; MrgX1-HEK293 cells, Fluo-4 calcium fluorescence, agonist mode; hits give high values; B-score at 10 µM; 310,000 tested, 0.44% active; AID 588627;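 active = calcium response B-score plate-corrected fluorescence ratio at least 3 library SD, with starting fluorescence B-score inside 5 SD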
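Test system: HEK293 cells stably expressing human MrgX1 receptor; amount: 15,000 cells per well; doses: compound delivered in addition one of three; times: overnight plating before 1 h dye loading; detection: Fluo-4 NW calcium-flux fluorescence, kinetic read; read-out basis: B-scored fluorescence response ratio; controls: positive and negative controls per plate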
A number is an active result; i = inactive; nt = no result shown. Shown are actives, neighbours in structure and some others; about 4.5% of the full set was active somewhere.

SMILES	PHOSPHO1 block	MrgX1 allo act	MrgX1 antagonist	RGS4 pot	RGS4 inh	MrgX1 ag
CCc1ccc2[nH]c(=O)c(C(c3nnnn3CCOC)N3CCN(c4ccc(F)cc4)CC3)cc2c1 (stereo not drawn)	i	i	i	i	i	i
CC1=CC(=C(C#N)C#N)c2ccccc2N1C	i	i	i	i	i	i
O=[N+]([O-])c1ccc(CSc2ncnc3c2ncn3[C@@H]2O[C@H](CO)[C@@H](O)[C@H]2O)cc1	nt	i	i	nt	nt	i
COCCN(C(=O)Cc1cccs1)C(C(=O)NCc1ccc(OC)cc1)c1ccc(C(C)C)cc1 (stereo not drawn)	i	i	i	-7	i	i
CN1/C(=C\C=O)C(C)(C)c2ccccc21	i	i	i	i	i	i
Cc1ccc(OCCn2cc(/C=N/NC(=O)c3ccncc3)c3ccccc32)cc1	i	i	i	i	i	i
Cc1sc2ncn(CC(=O)NCCCC(=O)N3CCC(C(N)=O)CC3)c(=O)c2c1C	i	i	i	i	i	i
COc1ccc(S(=O)(=O)N2CCCC(C(=O)N3CCOCC3)C2)cc1OC (stereo not drawn)	i	i	i	i	i	i
CC1CCN(C2CCN(S(=O)(=O)c3ccc(C(F)(F)F)cc3)CC2)CC1	i	i	i	i	i	i
O=[N+]([O-])c1ccc(Sc2ccccc2Cl)nc1	97	i	i	i	i	i
CSCCC1NC(=S)N(Cc2ccccc2)C1=O (stereo not drawn)	i	i	i	i	i	i
CC(=O)NCCc1nc2cc(NC(=O)c3cccs3)ccc2n1C	i	i	i	i	i	i
CCCS(=O)(=O)c1c(S(=O)(=O)CCC)c2cnccn2c1C(=O)c1ccc(OC)cc1	i	13	i	i	i	i
C#CCOCCOCCOCCNc1nc(N2CCN(C(=O)CCCCCCCCCCNC(=O)Cn3cc(CCCCCN)nn3)CC2)nc(N2CCN(C(=O)CCCCCCCCCCNC(=O)[C@H]([C@@H](C)CC)n3cc(CCCCCN)nn3)CC2)n1	nt	i	i	nt	nt	51
CCc1ccc(N(C(=O)c2csnn2)C(C(=O)NC(C)(C)CC)c2cccnc2)cc1 (stereo not drawn)	i	i	i	i	i	i
Cc1onc(-c2ccccc2)c1C(=O)c1c[nH]c(C(=O)NCc2ccccn2)c1	i	i	i	i	i	i
Clc1ccc(-c2cc3ccccc3nc2N2CCCC2)cc1	i	i	i	i	i	i
Cc1cccc(/C=N/NC(=O)Cn2nc(C)cc2C)n1	i	i	i	i	i	i
Cc1[nH]c2ccc(-c3nnc(SCC(=O)c4ccc(F)cc4)o3)cc2c1C	86.6	i	i	i	i	i
CC(C)Cc1nnc(NC(=O)CCS(=O)(=O)c2ccc(Cl)cc2)s1	i	i	i	i	i	i
COc1ccc(C[C@H]2CN3C(=NC[C@H]3Cc3ccccc3)N2CCNC(=O)c2ccc(C)c(Br)c2)cc1	i	i	-5.1	i	i	i
Cc1ccccc1Nc1nc(-c2sc(NC(=O)c3ccco3)nc2C)cs1	66	i	i	i	i	i
C/C(=C/C#N)Nc1ccc(C)cc1	i	12	i	i	i	i
CCOC(=O)C1C(=O)NC(c2ccccc2)=NC1c1ccc(O)c(OC)c1 (stereo not drawn)	i	i	i	i	i	i
Cc1ccc(Cl)cc1N1CCN(C(=O)CCS(=O)(=O)c2ccc3c(c2)NC(=O)CO3)CC1	i	i	i	i	i	i
SMILES	PHOSPHO1 block	MrgX1 allo act	MrgX1 antagonist	RGS4 pot	RGS4 inh	MrgX1 ag
COC(=O)c1ccc(NC(=O)c2snnc2-c2ccccc2)cc1	61.0	i	i	i	i	i
CCOc1ccc(NC(=O)CN(C)C(=O)c2cn(-c3ccc(F)cc3)nc2-c2cccc(OC)c2)cc1OCC	nt	i	i	-7.2	i	i
C#CCn1c(O)c(N=NC(=O)CNC(=O)c2cccnc2)c2ccccc21	i	i	i	i	i	i
COc1ccccc1-n1cnnc1SCC(=O)c1cc(C)n(Cc2cccs2)c1C	63.4	i	i	i	i	i
O=C(NCc1ccc(Cl)cc1Cl)C1CC(=O)N(Cc2ccccc2)C1 (stereo not drawn)	i	i	i	i	i	i
COc1ccc(N2C(=O)CC(N(CCc3ccccc3)C(=O)/C=C/C(=O)O)C2=O)cc1 (stereo not drawn)	64.2	i	i	i	i	i
CCOC(=O)CC(=O)CSc1ccc2nnc(-c3ccc(F)cc3)n2n1	81.2	i	i	i	i	i
O=C1C2C3C=CC(C4CC34)C2C(=O)N1/N=C/c1ccc(-c2ccc([N+](=O)[O-])cc2)o1 (stereo not drawn)	i	i	i	i	i	i
COC(=O)C(C)Sc1ccc2nnc(-c3ccc(F)cc3)n2n1 (stereo not drawn)	64.6	i	i	i	i	i
CC(=O)Nc1nc(C)c(-c2csc(Nc3cccc(C(C)=O)c3)n2)s1	i	i	i	-7.5	i	i
CCCn1c(SCC(=O)NC2CCCC2)nc2c1c(=O)n(C)c(=O)n2C	i	i	i	i	i	i
O=C(NC1CC1)c1ccc(-n2cccc2)cc1	i	i	i	i	i	i
COc1ccc(-c2ccc3c(N)c(C(=O)c4cccc(OC)c4)sc3n2)cc1	89	i	i	i	i	i
Cc1[nH]nc(SCC(=O)NC2CCCCC2)c1[N+](=O)[O-]	i	i	i	i	i	i
COc1ccc(C(=O)CSc2nnc(-c3cccnc3)n2Cc2ccco2)cc1	92.4	i	i	i	i	i
CC1=C(C(=O)Nc2cccc(C(=O)N3CCC(C(N)=O)CC3)c2)SCCO1	i	i	i	i	i	i
CC(=O)Nc1cccc(C(=O)OCC(=O)Nc2c(C)nn(-c3ccccc3)c2C)c1	nt	i	i	i	i	i
N#C/C(=C\c1cccc(O)c1)C(=O)Nc1ccc2c(c1)OCCO2	i	17	i	i	i	i
CCC(Sc1ccc2nnc(-c3ccc(F)cc3)n2n1)C(=O)OC (stereo not drawn)	i	i	i	i	i	i
O=C(CCl)N=c1sccn1Cc1ccc(Cl)cc1Cl	i	i	i	i	i	i
COC(=O)c1sc(NC(=S)NNC(=O)c2c(Br)c(C)nn2C)c(C(=O)OC)c1C	i	i	-5.11	i	i	i
COc1ccccc1Nc1nc(-c2sc(NC(=O)CC(C)C)nc2C)cs1	77	i	i	i	i	i
O=C(c1ccc2c(=O)n(Cc3ccc(Cl)cc3)c(=S)[nH]c2c1)N1CCOCC1	i	i	i	i	i	i
